Experimental data: ChEMBL document CHEMBL3112447, “Discovery of 1-methyl-1H-imidazole derivatives as potent Jak2 inhibitors” (J Med Chem, 2014)

Columns and labels:
[1] = Volume of distribution at steady state in beagle dog at 2.5 mg/kg, iv; assay type: ADME, organism-based, Canis lupus familiaris; design: dose 2.5 mg/kg, route intravenous; settings: in vivo, read-out: Vdss
How it was run: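 Male beagle dogs. Oral dose 10 mg/kg in 0.1% HPMC, pH 2. IV dose 2.5 mg/kg in 20% TEG/D5W. […] Clearance, Vdss, half-life and oral bioavailability (F%) derived from the plasma profiles.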

[2] = Cytotoxicity against mouse BA/F3 cells expressing TEL-Jak1 after 72 hrs by MTS assay; assay type: functional; settings: BaF3, 72 h
How it was run: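 BaF3 cells transfected with the kinase domain of Jak1, Jak3 or Tyk2 (TEL fusions). Growth inhibition measured as the counter-screen for cellular selectivity.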

[3] = test system: Mus musculus; test: In vivo inhibition of Jak2 in mouse transfected with mouse BA/F3 cells expressing TEL-Jak2 assessed as inhibition of STAT5 phosphorylation at 3 mg/kg, po after 8 hrs by Western blotting analysis; assay type: functional; settings: BaF3, 8 h
How it was run: (§1)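 Mice bearing BaF3 TEL-JAK2 cells given a single oral dose of 3, 5 or 10 mg/kg and sacrificed at various times after dosing. Spleen lysates probed for phospho-STAT5 and total STAT5 by Western blot, and pSTAT5 inhibition assessed.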

[4] = test system: Mus musculus; test: In vivo inhibition of Jak2 in mouse transfected with mouse BA/F3 cells expressing TEL-Jak2 assessed as inhibition of STAT5 phosphorylation at 3 mg/kg, po after 6 hrs by Western blotting analysis; assay type: functional; settings: BaF3, 6 h; how it was run: as §1

Vd [1]: 1.9 L/kg
Compound: C[C@H](Nc1nc(Nc2cn(C)cn2)c2cc[nH]c2n1)c1ncc(F)cn1
GI50 [2]: 220 nM
inhibition in vivo at 3 mg/kg [3]: 30%
inhibition in vivo at 3 mg/kg [4]: 80%
